Results as given in ChEMBL document CHEMBL1156424, “Withaferin a strongly elicits IkappaB kinase beta hyperphosphorylation concomitant with potent inhibition of its kinase activity” (J Biol Chem, 2007).
Active and inactive are the calls of the source. No cut-off for these calls is given here.

Experiments:
[1] = (§1) Inhibition of TNF-induced NF-kappaB-mediated IL6 promoter expression in mouse L929sA cells by luciferase reporter gene assay; type: cell-based
Method in brief: (§2)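 Stably transfected mouse L929sA cells carrying p(IL-6κB)350hu.IL6P-luc+ (NFκB-responsive elements in front of a minimal IL-6 promoter), pretreated 1 h with compound over a concentration range, then given 2000 IU/ml TNF for 6 h. Luciferase in lysates was normalized to co-expressed β-galactosidase (chemiluminescent) and protein.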

L929sA [2] = assay: Reversal of inhibition of TNF-induced NFkappaB/DNA binding in mouse L929sA cells at 2.8 ug/ml in presence of 250 uM dithiothreitol by electrophoretic mobility shift assay; type: cell-based
Method in brief: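 L929sA cells co-treated 1 h with 2.8 µg/ml and 250 µM DTT, then 2000 IU/ml TNF for 30 min. Equal protein from total extracts incubated 25 min with a 32P-labeled NFκB-specific oligonucleotide (labeled with [α-32P]dCTP by Klenow) for EMSA.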

[3] = target: T1, Inhibitor of nuclear factor kappa-B kinase subunit beta (Mus musculus) (UniProt O88351); assay: Induction of IKK-beta-mediated IkappaBalpha degradation in TNF-stimulated mouse L929sA cells at 2.8 ug/ml by Western blot
T1 sequence (whole entry): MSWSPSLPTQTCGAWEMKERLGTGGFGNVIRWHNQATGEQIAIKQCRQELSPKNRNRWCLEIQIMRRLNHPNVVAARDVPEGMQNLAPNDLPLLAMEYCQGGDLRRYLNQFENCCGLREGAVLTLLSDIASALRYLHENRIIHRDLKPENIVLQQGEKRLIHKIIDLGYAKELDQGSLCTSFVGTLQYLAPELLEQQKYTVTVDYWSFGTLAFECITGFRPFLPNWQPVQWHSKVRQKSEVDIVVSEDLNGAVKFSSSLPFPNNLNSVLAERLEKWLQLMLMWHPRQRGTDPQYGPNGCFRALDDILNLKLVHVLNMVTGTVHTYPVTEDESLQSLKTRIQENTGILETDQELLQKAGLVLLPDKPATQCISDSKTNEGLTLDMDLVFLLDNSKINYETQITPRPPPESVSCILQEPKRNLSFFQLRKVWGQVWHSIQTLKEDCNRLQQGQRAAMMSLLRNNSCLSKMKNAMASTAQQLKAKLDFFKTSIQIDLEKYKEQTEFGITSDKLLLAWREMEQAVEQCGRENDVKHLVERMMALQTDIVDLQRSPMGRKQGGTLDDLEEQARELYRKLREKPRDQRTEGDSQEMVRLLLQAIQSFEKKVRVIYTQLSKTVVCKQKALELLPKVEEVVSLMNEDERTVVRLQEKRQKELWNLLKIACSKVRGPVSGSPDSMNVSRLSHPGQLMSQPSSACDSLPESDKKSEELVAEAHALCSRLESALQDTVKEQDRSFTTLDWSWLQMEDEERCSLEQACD

L929sA [4] = assay: as §1; type: cell-based; method in brief: as §2
Mus musculus [5] = assay: Antiinflammatory activity against ip dosed zymosan-induced C57BL/6J mouse inflamed paw model assessed as effect on paw swelling administered 30 mins before zymosan challenge; type: functional, organism-based
Method in brief: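 Male/female not stated; 8-week-old C57BL/6J mice, 10 per group. 60 µl ip of 0.5 mg/mouse in Me2SO (vehicle group: Me2SO alone; DEX 150 µg/mouse as comparator), then 30 min later zymosan (15 mg/ml in PBS) sc into right footpad, left footpad uninjected. Thickness of both footpads measured by caliper at 6, 12, 24 and 48 h; read-out is injected minus non-injected difference.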

Mus musculus [6] = assay: Reduction of IL6 protein level in ip dosed zymosan-induced C57BL/6J mouse inflamed paw model measured 6 hrs after zymosan challenge; type: functional, organism-based
Method in brief: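 Mice (six per group) pretreated ip with 0.5 mg/mouse in Me2SO, DEX 150 µg/mouse or Me2SO 60 µl/mouse, 30 min before footpad zymosan. Blood drawn by retro-orbital sinus puncture under isoflurane 6 h after zymosan; IL-6 quantified by 7TD1 cell growth-stimulation bioassay. Groups compared with control by ANOVA, p<0.05 significant.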

[7] = target: T1, Inhibitor of nuclear factor kappa-B kinase subunit beta (Mus musculus); assay: Induction of IKK-beta-hyperphosphorylation in TNF-stimulated mouse L929sA cells at 2.8 ug/ml by Western blot
[8] = target: T1, Inhibitor of nuclear factor kappa-B kinase subunit beta (Mus musculus); assay: Reversal of induction of IKK-beta-hyperphosphorylation in TNF-stimulated mouse L929sA cells at 2.8 ug/ml in presence of 5 mM dithiothreitol

Row | Activity [8] | Compound | IC50 [1] [µM] | Activity (L929sA [2]) | Activity [3] | Efficacy (L929sA [4]) [%] | Activity (Mus musculus [5]) | Activity (Mus musculus [6]) | Activity [7]
1 | – | C=C1C(=O)O[C@@H]2C[C@@H](C)[C@@H]3C=CC(=O)[C@@]3(C)[C@@H](O)[C@H]12 [HELENALIN] | 2.5 | – | – | – | – | – | –
2 | Active | CC1=C(CO)C(=O)O[C@@H]([C@@H](C)[C@H]2CC[C@H]3[C@@H]4C[C@H]5O[C@]56[C@@H](O)C=CC(=O)[C@]6(C)[C@H]4CC[C@]23C)C1 [WITHAFERIN A] | 0.25 | Active | Active | 95 | Active | Active | Active
3 | – | C[C@@H]1C[C@H]2[C@@H]3CCC4=CC(=O)C=C[C@]4(C)[C@@]3(F)[C@@H](O)C[C@]2(C)[C@@]1(O)C(=O)CO | – | – | – | – | Active | Active | –
4 | – | CC1=C(CO)C(=O)OC([C@@H](C)C2CCC3C4C(CC[C@@]32C)[C@@]2(C)C(=O)C=CC[C@]2(O)[C@H]2O[C@@H]42)C1 (some centres not stated) | 90 | – | inactive | – | – | – | inactive
5 | – | CC1=C(C)C(=O)O[C@@H]([C@](C)(O)[C@H]2CC[C@H]3[C@@H]4[C@@H]5O[C@@H]5[C@@]5(O)CC=CC(=O)[C@]5(C)[C@H]4CC[C@]23C)C1 [WITHANOLIDE A] | 50 | – | inactive | – | – | – | inactive
